The values that follow come from ChEMBL document CHEMBL1127706, “HIV-inhibitory natural products. 11. Comparative studies of sulfated sterols from marine invertebrates” (J Med Chem, 1994).

By EC50 is commonly meant the concentration that produces a half-maximal response. One may read the IC50 as the point on the concentration scale where inhibition reaches its midpoint.

The subject of experiment [1] is CCRF-CEM. Briefly: Effective concentration for cytoprotective effect against HIV-1 infection in CEM cells; No protection of cells to HIV-induced Killing. It counts as functional, cell-based, Homo sapiens. Summed up:
(§1)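 CEM-SS cells in RPMI 1640 without phenol red (5% FBS, 2 mM L-glutamine, gentamicin), resuspended at 1×10^5 cells/mL, infected with HIV-1 RF at MOI 0.01-0.05. Sterols dissolved in DMSO, serially diluted in medium (final DMSO ≤1%), top concentration 100 μg/mL. Incubated 6 days at 37 °C, 5% CO2. Cytoprotection read by XTT tetrazolium viability, relative to uninfected untreated controls.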

Experiment [2] concerns CCRF-CEM. Nature of the experiment: Effective concentration was tested for cytoprotective effect against HIV-1 infection in CEM cells. The conditions noted are these: Homo sapiens. In kind it is functional, cell-based. Summed up:
as §1

Experiment [3] deals with CCRF-CEM. Nature of the experiment: Effective concentration was tested for cytoprotective effect against HIV-2 CBL 20 strain infection in CEM cells. In kind it is functional, cell-based. Conditions: Homo sapiens. A digest of the protocol:
(§2)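 HIV-2 strain CBL20 infection of CEM cells at MOI 0.01-0.05. Sterols in DMSO, diluted in complete medium (final DMSO ≤1%), maximum 100 μg/mL. Uninfected CEM-SS controls run for toxicity. XTT viability read after 6 days in culture at 37 °C, 5% CO2. Protection expressed as percent of uninfected, untreated controls.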

Experiment [4] deals with Human immunodeficiency virus 1. Nature of the experiment: Inhibition of HIV-1 mediated cytotoxicity in CEM (human leukemia) cells. The conditions noted are these: Human immunodeficiency virus 1, CCRF-CEM. In kind it is functional, organism-based. A digest of the protocol:
as §1

The test system of experiment [5] is Human immunodeficiency virus 2. Nature of the experiment: Inhibition of HIV-2 (CBL20) nediated cytotoxicity in CEM (human leukemia) cells. The conditions noted are these: Human immunodeficiency virus 2, CCRF-CEM.
Experiment [6] deals with CCRF-CEM. Briefly: Effective concentration for cytoprotective effect against HIV-2 CBL 20 strain infection in CEM cells; No protection of cells to HIV-induced Killing. In kind it is functional, cell-based, Homo sapiens. A digest of the protocol: as §2
For experiment [7], the system named is CCRF-CEM. Nature of the experiment: Inhibitory concentration for cytoprotective effect against HIV-1 infection in CEM cells. The conditions noted are these: Homo sapiens. In kind it is functional, cell-based. A digest of the protocol:
as §1

Experiment [8] relates to CCRF-CEM. Nature of the experiment: Effective concentration for cytoprotective effect against HIV-2 infection in CEM cells; No protection of cells to HIV-induced Killing. In kind it is functional, cell-based. Conditions: Homo sapiens. Summed up: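 Anticytopathicity test against HIV-2 strain ROD in CEM cells at MOI 0.01-0.05. Cells were held in RPMI 1640 with 5% FBS, and sterols were given from DMSO stocks (final DMSO ≤1%), up to 100 μg/mL. Cultures ran 6 days at 37 °C. Protection from viral killing was scored as percent, with host-cell cytotoxicity assessed in parallel.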

`CC(C)CCC[C@@H](COS(=O)(=O)[O-])[C@H]1CCC2C3CC=C4[C@H](O)[C@H](OS(=O)(=O)[O-])[C@H](O)C[C@]4(C)C3CC[C@@]21C.[Na+].[Na+]` (some centres undefined): the EC50 entry in the experiment on CCRF-CEM [1] is reported as “No protection”.
As for `CC(C)CC[C@@H](O)[C@@H](C)[C@H]1CCC2C3C[C@H](OS(=O)(=O)O)C4C[C@@H](OS(=O)(=O)O)CC[C@]4(C)C3=CC[C@@]21C` (some centres undefined), the results for the concentration giving a half-maximal response (EC50) with CCRF-CEM [2] and in the experiment with CCRF-CEM [3] were 19 µM and 128 µM, respectively. Also, the concentration for half-maximal inhibition (IC50) in experiment [4] and in experiment [5] was more than 161 µM each time.
Consider `CC(C)C(CCOS(=O)(=O)[O-])CC[C@@H](C)[C@H]1[C@@H](O)[C@H](O)C2[C@]3(O)C[C@@H](O)[C@@]4(O)C[C@@H](O)CC[C@]4(C)C3CC[C@@]21C.[Na+]` (some centres undefined), for which the EC50 result in the experiment with CCRF-CEM [1] and with CCRF-CEM [6] was “No protection” each time. In addition, the IC50 in experiment [4] and in experiment [5] was more than 164 µM in each case.
In the experiment on CCRF-CEM [2], `CC(C)CCC[C@@H](COS(=O)(=O)O)[C@H]1CCC2C3CC=C4C[C@H](O)[C@@H](OS(=O)(=O)O)C[C@]4(C)C3CC[C@@]21C` (some centres undefined) gave an EC50 of 97 µM. The IC50 in experiment [4] and in experiment [5] was more than 161 µM in each case.
As for `C=C(C)CCC[C@@H](COS(=O)(=O)O)[C@H]1CC[C@H]2[C@@H]3CC[C@]4(O)[C@H](O)[C@H](OS(=O)(=O)O)CC[C@]4(C)[C@H]3CC[C@]12C`, the EC50 came out at 86 µM in the experiment with CCRF-CEM [2] and 39 µM in the experiment with CCRF-CEM [3]. For the same compound, the IC50 in experiment [4] and in experiment [5] was more than 157 µM in each case.
For the compound `CC(C)CCC[C@@H](COS(=O)(=O)O)[C@H]1CC[C@H]2[C@@H]3CCC4[C@H](O)[C@H](OS(=O)(=O)O)CC[C@]4(C)[C@H]3[C@@H](O)C[C@]12C` (some centres undefined), the concentration for a half-maximal effect (EC50) in the experiment with CCRF-CEM [2] came out at 157 µM; in the experiment on CCRF-CEM [3], 110 µM. Besides, the results for the IC50 in experiment [4] and in experiment [5] were more than 313 µM and more than 157 µM, respectively.
As for `CC(C)[C@H](CC[C@@H](C)[C@H]1C[C@H](OS(=O)(=O)[O-])[C@H]2[C@@H]3[C@H](O)[C@H](O)C4C[C@@H](O)CC[C@]4(C)[C@H]3CC[C@@]21C)OC1OCC(O)C(O)C1O.[Na+]` (some centres undefined), the concentration giving a half-maximal response (EC50) result in the experiment with CCRF-CEM [1] and in the experiment with CCRF-CEM [6] was “No protection” each time. The IC50 in the experiment on CCRF-CEM [7] is more than 123 µM; in experiment [5] it was 69 µM.
Turning to `CC(C)C(C)CC[C@@H](C)[C@H]1CC[C@H]2[C@@H]3C[C@H](OS(=O)(=O)O)C4C[C@H](OS(=O)(=O)O)[C@@H](OS(=O)(=O)O)C[C@]4(C)[C@H]3CC[C@]12C` (some centres undefined), the EC50 in the experiment on CCRF-CEM [2] came out at 6 µM; with CCRF-CEM [3] it was 2 µM. The IC50 in experiment [4] and in experiment [5] was 56 µM throughout.
For `CC(CC[C@@H](C)[C@H]1CC[C@H]2[C@@H]3C[C@H](OS(=O)(=O)O)C4C[C@H](OS(=O)(=O)O)[C@@H](OS(=O)(=O)O)C[C@]4(C)[C@H]3CC[C@]12C)C(C)(C)C` (some centres undefined), the EC50 in the experiment with CCRF-CEM [2] is 6 µM; in the experiment on CCRF-CEM [3], 3 µM. For the same compound, the half-maximal inhibitory concentration (IC50) in experiment [4] and in experiment [5] was 41 µM throughout.
Take `CCC(C)(C)C(C)CC[C@@H](C)[C@H]1CC[C@H]2[C@@H]3C[C@H](OS(=O)(=O)O)C4C[C@H](OS(=O)(=O)O)[C@@H](OS(=O)(=O)O)C[C@]4(C)[C@H]3CC[C@]12C` (some centres undefined): the EC50 in the experiment with CCRF-CEM [2] was determined as 3 µM; in the experiment with CCRF-CEM [3], 7 µM. In addition, the values for the IC50 in experiment [4] and in experiment [5] were 17 µM and 94 µM, respectively.
For `C=C(C)CCC[C@@H](COS(=O)(=O)O)[C@H]1CC[C@H]2[C@@H]3CCC4[C@H](O)[C@H](OS(=O)(=O)O)CC[C@]4(C)[C@H]3CC[C@]12C` (some centres undefined) the same measures were 97 µM, 161 µM, more than 161 µM and more than 161 µM.
Regarding `C[C@H](CCC(=O)NC(CO)CS(=O)(=O)O)[C@H]1[C@@H](O)[C@H](O)[C@H]2[C@@H]3C[C@@H](O)[C@@]4(O)C[C@@H](O)CC[C@]4(C)[C@H]3CC[C@]12C` (some centres undefined), the concentration giving a half-maximal response (EC50) result in the experiment on CCRF-CEM [1] and in the experiment with CCRF-CEM [6] was “No protection” each time. Further, the half-inhibitory concentration (IC50) in experiment [4] and in experiment [5] was more than 174 µM throughout.
`CC(C)CC[C@@H](O)[C@@H](C)[C@H]1CC[C@H]2[C@@H]3C[C@H](OS(=O)(=O)O)C4C[C@@H](OS(=O)(=O)O)CC[C@]4(C)[C@H]3CC[C@]12C` (some centres undefined) registered an EC50 in the experiment on CCRF-CEM [2] of 48 µM. Moreover, in experiment [4], the half-inhibitory concentration (IC50) was more than 160 µM.
In the case of `CC(=O)O[C@@H]1C[C@H]2[C@@H]3C[C@H](OP(=O)([O-])OC4OC(CO)C(O)C(O)C4O)C4C[C@@H](OS(=O)(=O)[O-])CC[C@]4(C)[C@H]3CC[C@]2(C)[C@H]1[C@H](C)CCCC(C)C.[Na+].[Na+]` (some centres undefined), the EC50 entry in the experiment on CCRF-CEM [1] is “No protection”; in the experiment on CCRF-CEM [8], 13 µM. The half-maximal inhibitory concentration (IC50) in experiment [4] and in experiment [5] was more than 125 µM in each case.
In the case of `CC(C)CCC[C@@H](COS(=O)(=O)O)[C@H]1CC[C@H]2[C@@H]3CCC4[C@H](O)[C@H](OS(=O)(=O)O)CC[C@]4(C)[C@H]3[C@@H](O)[C@@H](O)[C@]12C` (some centres undefined), the values for the concentration for a half-maximal effect (EC50) in the experiment on CCRF-CEM [2] and with CCRF-CEM [3] were 122 µM and 107 µM, respectively. Besides, the 50% inhibitory concentration (IC50) in experiment [4] and in experiment [5] was more than 152 µM throughout.
With `CC(=O)O[C@H](CCC(C)C)[C@@H](C)[C@H]1CC[C@H]2[C@@H]3C[C@H](OS(=O)(=O)O)C4C[C@@H](OS(=O)(=O)O)CC[C@]4(C)[C@H]3CC[C@]12C` (some centres undefined), the EC50 with CCRF-CEM [2] worked out at 13 µM. In experiment [4], this compound gave a concentration for half-maximal inhibition (IC50) of more than 149 µM.
Turning to `CC(C)[C@H](CC[C@@H](C)[C@H]1C[C@H](OS(=O)(=O)[O-])[C@H]2[C@@H]3C[C@H](O)C4C[C@@H](O)CC[C@]4(C)[C@H]3CC[C@@]21C)OC1OCC(O)C(O)C1O.[Na+]` (some centres undefined), the half-maximal effective concentration (EC50) entry in the experiment with CCRF-CEM [1] and in the experiment with CCRF-CEM [6] was “No protection” throughout. Also, the IC50 in experiment [4] and in experiment [5] was more than 126 µM each time.
Take `CC(C)C1(CC[C@@H](C)[C@H]2CC[C@@]3(C)C4C[C@H](OS(=O)(=O)O)C5C[C@H](OS(=O)(=O)O)[C@@H](OS(=O)(=O)O)C[C@]5(C)C4=CC[C@]23C)CC1C` (some centres undefined): the EC50 in the experiment with CCRF-CEM [2] was 13 µM; in the experiment with CCRF-CEM [3] it was 8 µM. Moreover, the half-inhibitory concentration (IC50) in experiment [4] is more than 128 µM; in experiment [5], 51 µM.
In the case of `COC1([C@@H]2C=C3[C@H](O)C[C@]4(O)C(CC[C@@]5(C)C4[C@@H](OS(=O)(=O)[O-])[C@H](O)[C@@H]5[C@H](C)/C=C/[C@H](CO)C(C)C)[C@@]3(C)CC2)OCC(O)C(O)C1O.[Na+]` (some centres undefined), the EC50 result with CCRF-CEM [1] was “No protection”. In addition, the half-inhibitory concentration (IC50) in experiment [4] was 64 µM; in experiment [5], more than 64 µM.
For `CC(C)CCC[C@@H](COS(=O)(=O)O)[C@H]1CCC2C3CC=C4[C@@H](O)[C@H](OS(=O)(=O)O)CC[C@]4(C)C3CC[C@@]21C` (some centres undefined), the EC50 in the experiment with CCRF-CEM [2] was 241 µM; in the experiment on CCRF-CEM [3] it was 80 µM. For the same compound, the 50% inhibitory concentration (IC50) is more than 322 µM in experiment [4] and more than 161 µM in experiment [5].
As to `CC(=O)O[C@H](CCC(C)C)[C@@H](C)[C@H]1CCC2C3C[C@H](OS(=O)(=O)O)C4C[C@@H](OS(=O)(=O)O)CC[C@]4(C)C3=CC[C@@]21C` (some centres undefined), the EC50 in the experiment with CCRF-CEM [2] was 18 µM; in the experiment with CCRF-CEM [3], 3 µM. Besides, the concentration for half-maximal inhibition (IC50) in experiment [4] and in experiment [5] was more than 150 µM in each case.
`CC(C)CCC[C@@H](COS(=O)(=O)O)[C@H]1CC[C@H]2[C@@H]3CC[C@H]4C[C@H](OS(=O)(=O)O)CC[C@]4(C)[C@H]3CC[C@]12C`: the results for the EC50 in the experiment with CCRF-CEM [2] and in the experiment with CCRF-CEM [3] were 164 µM and more than 63 µM, respectively. Besides, the IC50 in experiment [4] is more than 312 µM; in experiment [5], more than 156 µM.
